Measured values reported in ChEMBL document CHEMBL1275344, “Synthesis and antimalarial assessment of a new series of orally active amino-functionalized spiro 1,2,4-trioxanes” (J Med Chem, 2010).
Activity calls are given as the source filed them. The calls are words filed in the database; no cut-off is given here.

Columns and labels:
[1] = tested on: Plasmodium yoelii nigeriensis; test: Antimalarial activity against multidrug-resistant Plasmodium yoelii nigeriensis infected in Swiss mice (Mus musculus) assessed as suppression of parasitaemia at 96 mg/kg, perorally for 4 days relative to control; format: functional; conditions: route oral
In short: (§1)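 Swiss mice of either sex (20 ± 2 g) infected intraperitoneally with 1 × 10⁶ MDR P. yoelii nigeriensis parasites on day 0. Five mice per dose group, given oral doses in groundnut oil, twice daily on days 0–3. Parasitaemia read from day-4 thin blood smears. Suppression = [(C − T)/C] × 100, with C and T the control and treated parasitaemia. 100% means no parasites seen in 50 oil-immersion fields.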

[2] = tested on: Plasmodium yoelii nigeriensis; test: Antimalarial activity against multidrug-resistant Plasmodium yoelii nigeriensis infected in Swiss mice (Mus musculus) assessed as suppression of parasitaemia at 48 mg/kg, peroral for 4 days relative to control; format: functional; conditions: route oral; in short: as §1
[3] = Lipophilicity, log P of the compound; format: physicochemical; conditions: octanol/water
[4] = tested on: Plasmodium yoelii nigeriensis; test: Antimalarial activity against multidrug-resistant Plasmodium yoelii nigeriensis infected in Swiss mice (Mus musculus) assessed as curated mice (Mus musculus) at 96 mg/kg, peroral for 4 days; format: functional, organism-based; parameters: dose 96 mg/kg
In short: (§2)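 Swiss mice of either sex (20 ± 2 g) inoculated intraperitoneally with 1 × 10⁶ MDR P. yoelii nigeriensis parasites on day 0. Five mice per dose group, dosed orally in groundnut oil (0.1 mL), in two divided doses daily from day 0 to 3. Thin blood smears read on day 4, then twice weekly to day 28. Mice without patent infection by day 28 counted as cured. β-Arteether was the positive control.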

[5] = tested on: Plasmodium yoelii nigeriensis; test: Antimalarial activity against multidrug-resistant Plasmodium yoelii nigeriensis infected in Swiss mice (Mus musculus) assessed as curated mice (Mus musculus) at 48 mg/kg, peroral for 4 days; format: functional, organism-based; parameters: dose 48 mg/kg; in short: as §2
[6] = tested on: Plasmodium yoelii nigeriensis; test: Antimalarial activity against multidrug-resistant Plasmodium yoelii nigeriensis infected in Swiss mice (Mus musculus) assessed as suppression of parasitaemia at 24 mg/kg, peroral for 4 days relative to control; format: functional; conditions: route oral; in short: as §1
[7] = tested on: Plasmodium yoelii nigeriensis; test: Antimalarial activity against multidrug-resistant Plasmodium yoelii nigeriensis infected in Swiss mice (Mus musculus) assessed as suppression of parasitaemia at 12 mg/kg, peroral for 4 days relative to control; format: functional; conditions: route oral; in short: as §1
[8] = tested on: Plasmodium yoelii nigeriensis; test: Antimalarial activity against multidrug-resistant Plasmodium yoelii nigeriensis infected in Swiss mice (Mus musculus) assessed as curated mice (Mus musculus) at 24 mg/kg, peroral for 4 days; format: functional, organism-based; parameters: dose 24 mg/kg; in short: as §2
[9] = tested on: Plasmodium yoelii nigeriensis; test: Antimalarial activity against multidrug-resistant Plasmodium yoelii nigeriensis infected in Swiss mice (Mus musculus) assessed as curated mice (Mus musculus) at 12 mg/kg, peroral for 4 days; format: functional, organism-based; parameters: dose 12 mg/kg; in short: as §2

SMILES | Activity [1] [%] | Activity [2] [%] | logP [3] | Activity [4] | Activity [5] | Activity [6] [%] | Activity ([7]; 12 mg/kg) [%] | Activity [7] [%] | Activity [8] | Activity [9]
C=C(c1cccc2ccccc12)C1CCC2(CC1)COC(Nc1ccc(C)cc1)OO2 (stereo not given) | 100 | 100 | 6.08 |  |  |  |  |  |  | 
C=C(c1ccc2ccccc2c1)C1CCC2(CC1)COC(Nc1ccccc1)OO2 (stereo not given) | 100 | 100 | 5.59 | Active |  |  |  |  |  | 
C=C(c1cccc2ccccc12)C1CCC2(CC1)COC(Nc1ccc(C(F)(F)F)cc1)OO2 (stereo not given) | 100 | 100 | 6.51 | Active |  |  |  |  |  | 
C=C(c1ccc2ccccc2c1)C1CCC2(CC1)COC(Nc1ccc(C)cc1)OO2 (stereo not given) | 100 | 100 | 6.08 | Active |  |  |  |  |  | 
C=C(c1ccc2c(c1)Cc1ccccc1-2)C1CCC2(CC1)COC(Nc1ccc(F)cc1)OO2 (stereo not given) | 100 | 100 | 6.48 | Active |  |  |  |  |  | 
C=C(c1ccc2ccc3ccccc3c2c1)C1CCC2(CC1)COC(Nc1ccc(C)cc1)OO2 (stereo not given) | 100 | 100 | 7.07 | Active | Active | 100 |  |  |  | 
C=C(c1ccc2ccc3ccccc3c2c1)C1CCC2(CC1)COC(Nc1ccccc1)OO2 (stereo not given) | 100 | 100 | 6.59 | Active |  | 100 |  |  |  | 
CCO[C@H]1O[C@@H]2O[C@@]3(C)CC[C@H]4[C@H](C)CC[C@@H]([C@H]1C)[C@@]24OO3 [ARTEMOTIL] |  | 100 |  |  | Active | 100 |  |  |  | 
C=C(c1ccc2ccc3ccccc3c2c1)C1CCC2(CC1)COC(Nc1ccc(C(F)(F)F)cc1)OO2 (stereo not given) | 100 | 82.22 | 7.51 | Active | inactive |  |  |  |  | 
C=C(c1ccc2ccccc2c1)C1CCC2(CC1)COC(Nc1ccc(C(F)(F)F)cc1)OO2 (single isomer, unassigned; less polar) [listing 1 of 2 here] | 100 | 100 | 6.51 |  |  | 100 | 6.25 |  |  | 
C=C(c1ccc2ccccc2c1)C1CCC2(CC1)COC(Nc1ccc(Cl)cc1)OO2 (stereo not given) | 100 | 100 | 6.15 | Active | Active | 100 |  | 60 | inactive | inactive
C=C(c1ccc2ccc3ccccc3c2c1)C1CCC2(CC1)COC(Nc1ccc(Cl)cc1)OO2 (stereo not given) | 100 | 76.9 | 7.14 | Active |  |  |  |  |  | 
C=C(c1cccc2ccccc12)C1CCC2(CC1)COC(Nc1cc(Cl)cc(Cl)c1)OO2 (stereo not given) | 100 | 100 | 6.71 | Active |  |  |  |  |  | 
C=C(c1ccc2ccc3ccccc3c2c1)C1CCC2(CC1)COC(Nc1ccc(OC)cc1)OO2 (stereo not given) | 100 | 100 | 6.46 | Active |  |  |  |  |  | 
C=C(c1ccc2ccc3ccccc3c2c1)C1CCC2(CC1)COC(Nc1ccc(F)cc1)OO2 (stereo not given) | 100 | 100 | 6.74 | Active |  |  |  |  |  | 
C=C(c1ccc2c(c1)Cc1ccccc1-2)C1CCC2(CC1)COC(Nc1ccc(OC)cc1)OO2 (stereo not given) | 100 | 100 | 6.2 | Active | inactive |  |  |  |  | 
C=C(c1cccc2ccccc12)C1CCC2(CC1)COC(Nc1ccccc1)OO2 (stereo not given) | 100 | 100 | 5.59 | Active |  |  |  |  |  | 
C=C(c1ccc2ccccc2c1)C1CCC2(CC1)COC(Nc1ccc(F)cc1)OO2 (stereo not given) | 100 | 100 | 5.75 | Active |  | 100 |  |  |  | 
C=C(c1cccc2ccccc12)C1CCC2(CC1)COC(Nc1ccc(OC)cc1)OO2 (stereo not given) | 100 | 100 | 5.46 | Active |  |  |  |  |  | 
C=C(c1cccc2ccccc12)C1CCC2(CC1)COC(Nc1ccc(Cl)cc1)OO2 (stereo not given) | 100 | 100 | 6.15 |  |  |  |  |  |  | 

SMILES | Activity [1] [%] | Activity [2] [%] | logP [3] | Activity [4] | Activity [5] | Activity [6] [%] | Activity ([7]; 12 mg/kg) [%] | Activity [7] [%] | Activity [8] | Activity [9]
C=C(c1ccc2c(c1)Cc1ccccc1-2)C1CCC2(CC1)COC(Nc1ccccc1)OO2 (stereo not given) | 100 | 100 | 6.33 | Active |  |  |  |  |  | 
C=C(c1ccc2ccccc2c1)C1CCC2(CC1)COC(Nc1cc(Cl)cc(Cl)c1)OO2 (stereo not given) | 100 | 100 | 6.71 | Active |  |  |  |  |  | 
C=C(c1ccc2c(c1)Cc1ccccc1-2)C1CCC2(CC1)COC(Nc1cc(Cl)cc(Cl)c1)OO2 (stereo not given) | 100 |  | 7.44 | inactive |  |  |  |  |  | 
C=C(c1ccc2c(c1)Cc1ccccc1-2)C1CCC2(CC1)COC(Nc1cccc(C(F)(F)F)c1)OO2 (stereo not given) | 100 | 100 | 7.25 | Active | inactive |  |  |  |  | 
C=C(c1ccc2ccc3ccccc3c2c1)C1CCC2(CC1)COC(Nc1cc(Cl)cc(Cl)c1)OO2 (stereo not given) | 100 | 62.5 | 7.7 | Active |  |  |  |  |  | 
C=C(c1ccc2ccccc2c1)C1CCC2(CC1)COC(Nc1ccc(C(F)(F)F)cc1)OO2 (single isomer, unassigned; more polar) [listing 1 of 2 here] |  |  |  | Active | Active |  |  |  | Active | 
C=C(c1ccc2ccc3ccccc3c2c1)C1CCC2(CC1)COC(Nc1ccccc1-c1ccccc1)OO2 (stereo not given) | 100 | 74.36 | 8.26 | Active | inactive |  |  |  |  | 
C=C(c1ccc2ccccc2c1)C1CCC2(CC1)COC(Nc1ccc(OC)cc1)OO2 (stereo not given) | 100 | 100 | 5.46 | Active |  |  |  |  |  | 
C=C(c1ccc2c(c1)Cc1ccccc1-2)C1CCC2(CC1)COC(Nc1ccccc1-c1ccccc1)OO2 (stereo not given) | 100 |  | 8 | inactive |  |  |  |  |  | 
C=C(c1ccc2c(c1)Cc1ccccc1-2)C1CCC2(CC1)COC(Nc1ccc(Cl)cc1)OO2 (stereo not given) | 100 |  | 6.88 | Active |  |  |  |  |  | 
C=C(c1ccc2ccc3ccccc3c2c1)C1CCC2(CC1)COC(Nc1cccc(C(F)(F)F)c1)OO2 (stereo not given) | 100 | 100 | 7.51 | Active | inactive |  |  |  |  | 
C=C(c1cccc2ccccc12)C1CCC2(CC1)COC(Nc1ccccc1-c1ccccc1)OO2 (stereo not given) | 100 | 100 | 7.26 | Active |  |  |  |  |  | 
C=C(c1cccc2ccccc12)C1CCC2(CC1)COC(Nc1ccc(F)cc1)OO2 (stereo not given) | 100 | 100 | 5.75 | Active |  |  |  |  |  | 
C=C(c1ccc2c(c1)Cc1ccccc1-2)C1CCC2(CC1)COC(Nc1ccc(C(F)(F)F)cc1)OO2 (stereo not given) | 100 | 100 | 7.25 | Active |  |  |  |  |  | 
C=C(c1ccc2c(c1)Cc1ccccc1-2)C1CCC2(CC1)COC(Nc1ccc(C)cc1)OO2 (stereo not given) | 100 | 100 | 6.81 | Active |  |  |  |  |  | 
C=C(c1ccc2ccccc2c1)C1CCC2(CC1)COC(Nc1ccccc1-c1ccccc1)OO2 (stereo not given) | 100 | 100 | 7.26 | Active |  |  |  |  |  | 
C=C(c1ccc2ccccc2c1)C1CCC2(CC1)COC(Nc1ccc(C(F)(F)F)cc1)OO2 (single isomer, unassigned; more polar) [listing 2 of 2 here] |  |  |  |  |  |  | 100 |  |  | 
C=C(c1cccc2ccccc12)C1CCC2(CC1)COC(Nc1cccc(C(F)(F)F)c1)OO2 (stereo not given) | 100 | 100 | 6.51 | Active |  |  |  |  |  | 
C=C(c1ccc2ccccc2c1)C1CCC2(CC1)COC(Nc1cccc(C(F)(F)F)c1)OO2 (stereo not given) | 100 | 100 | 6.51 | Active |  |  |  |  |  | 
C=C(c1ccc2ccccc2c1)C1CCC2(CC1)COC(Nc1ccc(C(F)(F)F)cc1)OO2 (single isomer, unassigned; less polar) [listing 2 of 2 here] |  |  |  | Active | Active |  |  |  | Active | inactive
